{
  "source": "ChEMBL document CHEMBL1132709",
  "about": "“Novel cyclopropapyrroloindole derivative (AT-3510) bearing methoxycarbonyl and trifluoromethyl groups” (J Med Chem, 1999)",
  "key": {"Mus musculus [1]": {"test_system": "Mus musculus", "assay": "In vivo antitumor activity (0.25 mg/Kg) is the measure of tumor growth inhibition of colon 26 murine […] cells.", "assay_type": "functional", "in_short": "(§1)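 Colon 26 cells (10^6/mouse) inoculated sc into male CDF1 mice on day 0; drug given iv on day 7. Read-out is percentage tumor growth inhibition versus the untreated group.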"}, "HeLa": {"test_system": "HeLa", "assay": "Concentration required to inhibit the growth of HeLaS3 human uterine cervix carcinoma cells by 50%", "assay_type": "functional, cell-based"}, "Mus musculus [2]": {"test_system": "Mus musculus", "assay": "In vivo antitumor activity (0.5 mg/Kg) is the measure of tumor growth inhibition of colon 26 murine […] cells.", "assay_type": "functional", "in_short": "as §1"}, "P338": {"test_system": "P338", "assay": "In vitro concentration required to inhibit the growth of […] murine leukemia cells by 50%", "assay_type": "functional, cell-based", "conditions": "Mus musculus"}, "Mus musculus [3]": {"test_system": "Mus musculus", "assay": "In vivo antitumor activity (0.125 mg/Kg) is the measure of tumor growth inhibition of colon 26 murine […] cells.", "assay_type": "functional", "in_short": "as §1"}, "Mus musculus [4]": {"test_system": "Mus musculus", "assay": "In vivo antitumor activity (0.125 mg/Kg) is the measure of increase in life span of mice bearing P388 murine leukemia cells", "assay_type": "functional"}, "Mus musculus [5]": {"test_system": "Mus musculus", "assay": "In vivo antitumor activity (0.125 mg/Kg) is the measure of tumor growth inhibition in mice bearing S180 murine sarcoma cells", "assay_type": "functional, CCRF S-180"}, "Mus musculus [6]": {"test_system": "Mus musculus", "assay": "In vivo antitumor activity (0.25 mg/Kg) is the measure of increase in life span of mice bearing P388 murine leukemia cells; 2/2 cured mice (>60-day survivors)", "assay_type": "functional, organism-based"}, "Mus musculus [7]": {"test_system": "Mus musculus", "assay": "In vivo antitumor activity (0.584 mg/kg) is the measure of tumor growth inhibition of human tumor xenograft WiDr (colon) implanted sc in mice.", "assay_type": "functional", "in_short": "(§2)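 Tumor fragments (2–3 mm3) implanted sc into female BALB/cA Jcl-nu mice on day 0. A single iv dose was given once tumor volume reached about 100 mm3. Read-out is percentage of maximum tumor growth inhibition versus the untreated group.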"}, "Mus musculus [8]": {"test_system": "Mus musculus", "assay": "In vivo antitumor activity (0.584 mg/kg) is the measure of tumor growth inhibition of human tumor xenograft HCT116 (colon) implanted sc in mice.", "assay_type": "functional", "in_short": "as §2"}, "Mus musculus [9]": {"test_system": "Mus musculus", "assay": "In vivo antitumor activity (0.584 mg/kg) is the measure of tumor growth inhibition of human tumor xenograft NUGC-3 (stomach) implanted sc in mice.", "assay_type": "functional", "in_short": "as §2"}, "Mus musculus [10]": {"test_system": "Mus musculus", "assay": "In vivo antitumor activity (0.584 mg/kg) is the measure of tumor growth inhibition of human tumor xenograft DLD-1 (colon) implanted sc in mice.", "assay_type": "functional", "in_short": "as §2"}, "Mus musculus [11]": {"test_system": "Mus musculus", "assay": "In vivo antitumor activity (9.81 mg/kg) is the measure of tumor growth inhibition of human tumor xenograft DLD-1 (colon) implanted sc in mice.", "assay_type": "functional, organism-based", "in_short": "as §2"}, "Mus musculus [12]": {"test_system": "Mus musculus", "assay": "In vivo antitumor activity (9.81 mg/kg) is the measure of tumor growth inhibition of human tumor xenograft HCT116 (colon) implanted sc in mice.", "assay_type": "functional, organism-based", "in_short": "as §2"}, "Mus musculus [13]": {"test_system": "Mus musculus", "assay": "In vivo antitumor activity (9.81 mg/kg) is the measure of tumor growth inhibition of human tumor xenograft NUGC-3 (stomach) implanted sc in mice.", "assay_type": "functional, organism-based", "in_short": "as §2"}, "Mus musculus [14]": {"test_system": "Mus musculus", "assay": "In vivo antitumor activity (9.81 mg/kg) is the measure of tumor growth inhibition of human tumor xenograft WiDr (colon) implanted sc in mice.", "assay_type": "functional, organism-based", "in_short": "as §2"}},
  "data": [
    {"molecule": "COC(=O)c1c(C(F)(F)F)[nH]c2c(O)cc3c(c12)[C@H](CCl)CN3C(=O)c1cc2cc(NC(=O)c3cc4cccc(OC)c4cn3)ccc2[nH]1", "note": "(racemic)", "values": [
      {"measurement": "TGI", "setting": "Mus musculus [1]", "value": 90, "unit": "%"},
      {"measurement": "IC50", "setting": "HeLa", "value": 0.51, "unit": "ng/mL"}
    ]},
    {"molecule": "COC(=O)c1c(C(F)(F)F)[nH]c2c(O)cc3c(c12)[C@H](CCl)CN3C(=O)c1cc2cc(NC(=O)c3cnc4ccccc4c3)ccc2[nH]1", "note": "(racemic)", "values": [
      {"measurement": "TGI", "setting": "Mus musculus [2]", "value": 84, "unit": "%"},
      {"measurement": "IC50", "setting": "HeLa", "value": 1.5, "unit": "ng/mL"}
    ]},
    {"molecule": "COC(=O)c1c(C(F)(F)F)[nH]c2c(O)cc3c(c12)[C@H](CCl)CN3C(=O)c1cc2cc(NC(=O)c3cc4ccc(OC)cc4o3)ccc2[nH]1", "note": "(racemic)", "values": [
      {"measurement": "TGI", "setting": "Mus musculus [2]", "value": 94, "unit": "%"},
      {"measurement": "IC50", "setting": "HeLa", "value": 0.12, "unit": "ng/mL"}
    ]},
    {"molecule": "COC(=O)c1[nH]c2c(c1C(=O)OC)[C@@]13C[C@@H]1CN(C(=O)c1cc4cc(NC(=O)c5cc6ccccc6o5)ccc4[nH]1)C3=CC2=O", "note": "(racemic)", "values": [
      {"measurement": "IC50", "setting": "P338", "value": 0.66, "unit": "ng/mL"}
    ]},
    {"molecule": "COC(=O)c1c(C(F)(F)F)[nH]c2c1[C@@]13C[C@@H]1CN(C(=O)c1cc4cc(OC)c(OC)c(OC)c4[nH]1)C3=CC2=O", "note": "(racemic)", "values": [
      {"measurement": "IC50", "setting": "P338", "value": 0.24, "unit": "ng/mL"}
    ]},
    {"molecule": "COC(=O)c1c(C(F)(F)F)[nH]c2c(O)cc3c(c12)[C@H](CCl)CN3C(=O)c1cc2cc(OC)c(OC)c(OC)c2o1", "note": "(racemic)", "values": [
      {"measurement": "TGI", "setting": "Mus musculus [2]", "value": 75, "unit": "%"},
      {"measurement": "IC50", "setting": "HeLa", "value": 0.12, "unit": "ng/mL"}
    ]},
    {"molecule": "COC(=O)c1c(C(F)(F)F)[nH]c2c(O)cc3c(c12)[C@H](CCl)CN3C(=O)c1cc2c(OC)c(OC)c(OC)cc2[nH]1", "note": "(racemic)", "values": [
      {"measurement": "IC50", "setting": "HeLa", "value": 32, "unit": "ng/mL"}
    ]},
    {"molecule": "COC(=O)c1c(C(F)(F)F)[nH]c2c(O)cc3c(c12)[C@H](CCl)CN3C(=O)c1cc2cc(NC(=O)c3cc4cc(OC)ccc4o3)ccc2[nH]1", "note": "(racemic)", "values": [
      {"measurement": "TGI", "setting": "Mus musculus [2]", "value": 94, "unit": "%"},
      {"measurement": "IC50", "setting": "HeLa", "value": 0.064, "unit": "ng/mL"}
    ]},
    {"molecule": "COC(=O)c1c(C(F)(F)F)[nH]c2c(O)cc3c(c12)[C@H](CCl)CN3C(=O)c1cc2cc(NC(=O)c3cc4ccccc4o3)ccc2[nH]1", "note": "(racemic)", "values": [
      {"measurement": "TGI", "setting": "Mus musculus [2]", "value": 85, "unit": "%"},
      {"measurement": "IC50", "setting": "HeLa", "value": 0.53, "unit": "ng/mL"}
    ]},
    {"molecule": "COC(=O)c1c(C)[nH]c2c1[C@@]13C[C@@H]1CN(C(=O)c1cc4cc(OC)c(OC)c(OC)c4[nH]1)C3=CC2=O", "note": "(racemic)", "values": [
      {"measurement": "IC50", "setting": "P338", "value": 0.34, "unit": "ng/mL"}
    ]},
    {"molecule": "COC(=O)c1c(C(F)(F)F)[nH]c2c(O)cc3c(c12)[C@H](CCl)CN3C(=O)c1cc2cc(NC(=O)c3cc4cc(OC)ccc4cn3)ccc2[nH]1", "note": "(racemic)", "values": [
      {"measurement": "TGI", "setting": "Mus musculus [1]", "value": 90, "unit": "%"},
      {"measurement": "IC50", "setting": "HeLa", "value": 0.18, "unit": "ng/mL"}
    ]},
    {"molecule": "COC(=O)c1c(C(F)(F)F)[nH]c2c1[C@@]13C[C@@H]1CN(C(=O)c1cc4cc(OC)ccc4[nH]1)C3=CC2=O", "note": "(racemic)", "values": [
      {"measurement": "IC50", "setting": "P338", "value": 0.23, "unit": "ng/mL"}
    ]},
    {"molecule": "COC(=O)c1c(C(F)(F)F)[nH]c2c(O)cc3c(c12)[C@H](CCl)CN3C(=O)c1cc2cc(NC(=O)c3cc4c(OC)cccc4cn3)ccc2[nH]1", "note": "(racemic)", "values": [
      {"measurement": "TGI", "setting": "Mus musculus [3]", "value": 67, "unit": "%"},
      {"measurement": "IC50", "setting": "HeLa", "value": 0.2, "unit": "ng/mL"}
    ]},
    {"molecule": "Cc1c[nH]c2c1[C@@]13C[C@@H]1CN(C(=O)c1cc4cc(NC(=O)c5cc6ccccc6[nH]5)ccc4[nH]1)C3=CC2=O", "note": "(racemic)", "values": [
      {"measurement": "ILS", "setting": "Mus musculus [4]", "value": 210, "unit": "%"},
      {"measurement": "TGI", "setting": "Mus musculus [5]", "value": 86, "unit": "%"},
      {"measurement": "IC50", "setting": "P338", "value": 0.028, "unit": "ng/mL"}
    ]},
    {"molecule": "COC(=O)c1[nH]c2c(c1C(=O)OC)[C@@]13C[C@@H]1CN(C(=O)c1cc4cc(NC(=O)c5cc6ccccc6[nH]5)ccc4[nH]1)C3=CC2=O", "note": "(racemic)", "values": [
      {"measurement": "IC50", "setting": "P338", "value": 0.31, "unit": "ng/mL"}
    ]},
    {"molecule": "COC(=O)c1c(C(F)(F)F)[nH]c2c1[C@@]13C[C@@H]1CN(C(=O)c1cc4cc(NC(=O)c5cc6ccccc6o5)ccc4[nH]1)C3=CC2=O", "note": "(racemic)", "values": [
      {"measurement": "ILS", "setting": "Mus musculus [6]", "value": "2/2 cured mice (>60-day survivors)"}
    ]},
    {"molecule": "CCN(CC)c1ccc2cc(C(=O)Nc3ccc4[nH]c(C(=O)N5C[C@@H](CCl)c6c5cc(OC(=O)Nc5ccccc5)c5[nH]cc(C)c65)cc4c3)oc2c1", "note": "[CARZELESIN]", "values": [
      {"measurement": "TGI", "setting": "Mus musculus [7]", "value": 56, "unit": "%"},
      {"measurement": "TGI", "setting": "Mus musculus [8]", "value": 82, "unit": "%"},
      {"measurement": "TGI", "setting": "Mus musculus [9]", "value": 98, "unit": "%"},
      {"measurement": "TGI", "setting": "Mus musculus [10]", "value": 79, "unit": "%"}
    ]},
    {"molecule": "CISPLATIN", "values": [
      {"measurement": "TGI", "setting": "Mus musculus [11]", "value": 25, "unit": "%"},
      {"measurement": "TGI", "setting": "Mus musculus [12]", "value": 34, "unit": "%"},
      {"measurement": "TGI", "setting": "Mus musculus [13]", "value": 87, "unit": "%"},
      {"measurement": "TGI", "setting": "Mus musculus [14]", "value": 44, "unit": "%"}
    ]}
  ]
}
